Test results: ChEMBL document CHEMBL2331304, “N1,N3-disubstituted uracils as nonnucleoside inhibitors of HIV-1 reverse transcriptase” (Bioorg Med Chem, 2013)
pEC50, pIC50, pKi: −log10 of the molar value. Active and inactive are the calls of the source. The rule behind the calls is not given here.

Experiments:
[1] = biological target: Human immunodeficiency virus type 1 reverse transcriptase (Human immunodeficiency virus 1, UniProt Q72547, K103N); test: Inhibition of HIV1 reverse transcriptase p66/p51 K103N mutant after 30 mins by liquid scintillation counting
[2] = biological target: Human immunodeficiency virus type 1 reverse transcriptase (Human immunodeficiency virus 1, UniProt Q72547, L100I); test: Inhibition of HIV1 reverse transcriptase p66/p51 L100I mutant after 30 mins by liquid scintillation counting
[3] = biological target: Human immunodeficiency virus type 1 reverse transcriptase (Human immunodeficiency virus 1, UniProt Q72547); test: Non-competitive inhibition of wild type HIV1 reverse transcriptase p66/p51 after 30 mins by liquid scintillation counting
[4] = Selectivity index, ratio of CC50 for human MT4 cells to EC50 for HIV1 3B infected in human MT4 cells; type: toxicity, cell-based; conditions: MT4 cells (uninfected for CC50; HIV-1 3B infected for EC50)
MT4 = test: Cytotoxicity against human MT4 cells after 4 days by MTT assay; type: cell-based; conditions: mt4, 96 h
[5] = test system: Human immunodeficiency virus 1; test: Antiviral activity against HIV1 3B infected in human MT4 cells assessed as inhibition of virus-induced cytopathic effect after 4 days by MTT assay; type: functional, organism-based; conditions: Human immunodeficiency virus 1, 3B, MT4, 96 h
Summary of the method: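 HIV-1 in MT-4 cells at 1 × 10^5 cells/ml, infected at MOI 0.02 (virus stock titrated as CCID50), then plated immediately onto varying compound concentrations. After 4 days at 37 °C, viable cells counted by MTT.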

Human alphaherpesvirus 3 = test: Antiviral activity against Varicella zoster virus; type: functional, organism-based
Summary of the method: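 VZV strain Oka and the TK− strain 07-1 were inoculated at 20 PFU onto confluent cell monolayers in the presence of varying compound concentrations. Plaque formation was recorded once complete in untreated infected controls.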

Punta Toro virus = test: Antiviral activity against Punta Toro virus; type: functional, organism-based
Sindbis virus = test: Antiviral activity against Sindbis virus; type: functional, organism-based
[6] = test system: Mammalian orthoreovirus 1; test: Antiviral activity against Reovirus 1; type: functional, organism-based
Human respirovirus 3 = test: Antiviral activity against Parainfluenza virus 3; type: functional, organism-based
Influenza B virus = test: Antiviral activity against influenza B virus; type: functional, organism-based
Influenza A virus [7] = test: Antiviral activity against Influenza A virus H3N2; type: functional, organism-based
Influenza A virus [8] = test: Antiviral activity against Influenza A virus H1N1; type: functional, organism-based
[9] = test system: Respiratory syncytial virus; test: Antiviral activity against Respiratory syncytial virus; type: functional, organism-based
Coxsackievirus B4 = test: Antiviral activity against Coxsackievirus B4; type: functional, organism-based
[10] = test system: Vesicular stomatitis virus; test: Antiviral activity against Vesicular stomatitis virus; type: functional, organism-based
Vaccinia virus = test: Antiviral activity against Vaccinia virus; type: functional, organism-based; conditions: Orthopoxvirus vaccinia
Human alphaherpesvirus 2 = test: Antiviral activity against Human herpesvirus 2; type: functional, organism-based
Summary of the method: (§1)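 Confluent HEL, Vero, HeLa or MDCK monolayers (cell type per virus not specified) were inoculated with 100 CCID50 of virus, with a range of compound concentrations. Strains were HSV-1 KOS and TK− ACV-resistant KOS, HSV-2 Lyons and G, and HCMV AD-169 and Davis. Cytopathicity or plaques were scored once complete in untreated infected controls.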

Human alphaherpesvirus 1 = test: Antiviral activity against Human herpesvirus 1; type: functional, organism-based; summary of the method: as §1
Feline coronavirus = test: Antiviral activity against Feline coronavirus; type: functional, organism-based
Human betaherpesvirus 5 [11] = test: Antiviral activity against HCMV Davis; type: functional, organism-based; conditions: Human betaherpesvirus 5, Davis; summary of the method: as §1
Human betaherpesvirus 5 [12] = test: Antiviral activity against HCMV AD169; type: functional, organism-based; conditions: Human betaherpesvirus 5, AD169; summary of the method: as §1
[13] = biological target: Human immunodeficiency virus type 1 reverse transcriptase (Human immunodeficiency virus 1, UniProt Q72547, K103N/Y181C); test: Inhibition of HIV1 reverse transcriptase p66/p51 K103N/Y181C mutant after 30 mins by liquid scintillation counting
[14] = Inhibition of HIV1 reverse transcriptase p66/p51 G190A mutant after 30 mins by liquid scintillation counting; parameters: species or system Human immunodeficiency virus 1
[15] = biological target: Human immunodeficiency virus type 1 reverse transcriptase (Human immunodeficiency virus 1, UniProt Q72547, Y181C); test: Inhibition of HIV1 reverse transcriptase p66/p51 Y181C mutant after 30 mins by liquid scintillation counting
[16] = biological target: Human immunodeficiency virus type 1 reverse transcriptase (Human immunodeficiency virus 1, UniProt Q72547, V106A); test: Inhibition of HIV1 reverse transcriptase p66/p51 V106A mutant after 30 mins by liquid scintillation counting

`Cc1cc(Br)cc(Cn2c(=O)ccn(C/C=C/c3ccccc3)c2=O)c1` gave a pKi [1] of 5.16, a pKi [2] of 6.62 and a pKi [3] of 6.51. The selectivity ratio [4] was 73, the CC50 (MT4) was 100 µM and the pEC50 [5] was 5.87. For the same compound, the Activity (Human alphaherpesvirus 3) was “inactive”, the Activity (Punta Toro virus) was “inactive” and the Activity (Sindbis virus) was “inactive”. The Activity [6] was “inactive”, the Activity (Human respirovirus 3) was “inactive” and the Activity (Influenza B virus) was “inactive”. For the same compound, the Activity (Influenza A virus [7]) was “inactive”, the Activity (Influenza A virus [8]) was “inactive” and the Activity [9] was “inactive”. The Activity (Coxsackievirus B4) was “inactive”, the Activity [10] was “inactive” and the Activity (Vaccinia virus) was “inactive”. For the same compound, the Activity (Human alphaherpesvirus 2) was “inactive”, the Activity (Human alphaherpesvirus 1) was “inactive” and the Activity (Feline coronavirus) was “inactive”. The pIC50 (Human betaherpesvirus 5 [11]) was at most 4.70, the pIC50 (Human betaherpesvirus 5 [12]) was 4.80 and the pKi [13] was 4.07. For the same compound, the pKi [14] was 6.74, the pKi [15] was 4.70 and the pKi [16] was 5.64.

With `O=c1ccn(C/C=C/c2ccccc2)c(=O)n1Cc1cc(Br)cc(Br)c1` the pKi [1] was 5.03, the pKi [2] was 6.44 and the pKi [3] was 6.51. The selectivity ratio [4] was 134, the CC50 (MT4) was 231 µM and the pEC50 [5] was 5.76. The Activity (Human alphaherpesvirus 3) was “inactive”, the Activity (Punta Toro virus) was “inactive” and the Activity (Sindbis virus) was “inactive”. For the same compound, the Activity [6] was “inactive”, the Activity (Human respirovirus 3) was “inactive” and the Activity (Influenza B virus) was “inactive”. The Activity (Influenza A virus [7]) was “inactive”, the Activity (Influenza A virus [8]) was “inactive” and the Activity [9] was “inactive”. The Activity (Coxsackievirus B4) was “inactive”, the Activity [10] was “inactive” and the Activity (Vaccinia virus) was “inactive”. For the same compound, the Activity (Human alphaherpesvirus 2) was “inactive”, the Activity (Human alphaherpesvirus 1) was “inactive” and the Activity (Feline coronavirus) was “inactive”. For the same compound, the pKi [13] was under 4.00, the pKi [14] was 6.52 and the pKi [15] was 4.60. For the same compound, the pKi [16] was 5.38.

`Cc1ccc(OCCn2ccc(=O)n(Cc3cc(C)cc(C)c3)c2=O)cc1` showed a pKi [1] of under 4.59, a pKi [2] of 6.89 and a pKi [3] of 6.59. It also gave a selectivity ratio [4] of over 1270, a CC50 (MT4) of over 343 µM and a pEC50 [5] of 6.57. For the same compound, the Activity (Human alphaherpesvirus 3) was “inactive”, the Activity (Punta Toro virus) was “inactive” and the Activity (Sindbis virus) was “inactive”. For the same compound, the Activity [6] was “inactive”, the Activity (Human respirovirus 3) was “inactive” and the Activity (Influenza B virus) was “inactive”. The Activity (Influenza A virus [7]) was “inactive”, the Activity (Influenza A virus [8]) was “inactive” and the Activity [9] was “inactive”. The Activity (Coxsackievirus B4) was “inactive”, the Activity [10] was “inactive” and the Activity (Vaccinia virus) was “inactive”. The Activity (Human alphaherpesvirus 2) was “inactive”, the Activity (Human alphaherpesvirus 1) was “inactive” and the Activity (Feline coronavirus) was “inactive”. The pKi [13] was under 4.59, the pKi [14] was 6.44 and the pKi [15] was 3.77. It also gave a pKi [16] of 5.12.

In the case of `O=c1ccn(C/C=C/c2ccccc2)c(=O)n1Cc1cc(F)cc(F)c1`, the pKi [3] was 4.92, the selectivity ratio [4] was 4 and the CC50 (MT4) was 31 µM. For the same compound, the pEC50 [5] was 5.08, the Activity (Human alphaherpesvirus 3) was “inactive” and the Activity (Punta Toro virus) was “inactive”. For the same compound, the Activity (Sindbis virus) was “inactive”, the Activity [6] was “inactive” and the Activity (Human respirovirus 3) was “inactive”. For the same compound, the Activity (Influenza B virus) was “inactive”, the Activity (Influenza A virus [7]) was “inactive” and the Activity (Influenza A virus [8]) was “inactive”. The Activity [9] was “inactive”, the Activity (Coxsackievirus B4) was “inactive” and the Activity [10] was “inactive”. For the same compound, the Activity (Vaccinia virus) was “inactive”, the Activity (Human alphaherpesvirus 2) was “inactive” and the Activity (Human alphaherpesvirus 1) was “inactive”. For the same compound, the Activity (Feline coronavirus) was “inactive”, the pIC50 (Human betaherpesvirus 5 [11]) was 4.35 and the pIC50 (Human betaherpesvirus 5 [12]) was 4.43.

`O=c1ccn(C/C=C/c2ccccc2)c(=O)n1Cc1cc(Cl)cc(Cl)c1` showed a pKi [1] of 4.81, a pKi [2] of 6.04 and a pKi [3] of 6.17. The selectivity ratio [4] was 24, the CC50 (MT4) was 49 µM and the pEC50 [5] was 5.70. For the same compound, the Activity (Human alphaherpesvirus 3) was “inactive”, the Activity (Punta Toro virus) was “inactive” and the Activity (Sindbis virus) was “inactive”. The Activity [6] was “inactive”, the Activity (Human respirovirus 3) was “inactive” and the Activity (Influenza B virus) was “inactive”. The Activity (Influenza A virus [7]) was “inactive”, the Activity (Influenza A virus [8]) was “inactive” and the Activity [9] was “inactive”. For the same compound, the Activity (Coxsackievirus B4) was “inactive”, the Activity [10] was “inactive” and the Activity (Vaccinia virus) was “inactive”. For the same compound, the Activity (Human alphaherpesvirus 2) was “inactive”, the Activity (Human alphaherpesvirus 1) was “inactive” and the Activity (Feline coronavirus) was “inactive”. For the same compound, the pIC50 (Human betaherpesvirus 5 [11]) was 4.92, the pIC50 (Human betaherpesvirus 5 [12]) was 5.03 and the pKi [13] was under 4.00. For the same compound, the pKi [14] was 6.26, the pKi [15] was 4.37 and the pKi [16] was 4.96.

Compound `Cc1cc(C)cc(Cn2c(=O)ccn(C/C=C/c3ccccc3)c2=O)c1` has a pKi [1] of 4.92, a pKi [2] of 6.12 and a pKi [3] of 6.26. The selectivity ratio [4] was 202, the CC50 (MT4) was 257 µM and the pEC50 [5] was 5.90. For the same compound, the Activity (Human alphaherpesvirus 3) was “inactive”, the Activity (Punta Toro virus) was “inactive” and the Activity (Sindbis virus) was “inactive”. For the same compound, the Activity [6] was “inactive”, the Activity (Human respirovirus 3) was “inactive” and the Activity (Influenza B virus) was “inactive”. For the same compound, the Activity (Influenza A virus [7]) was “inactive”, the Activity (Influenza A virus [8]) was “inactive” and the Activity [9] was “inactive”. For the same compound, the Activity (Coxsackievirus B4) was “inactive”, the Activity [10] was “inactive” and the Activity (Vaccinia virus) was “inactive”. For the same compound, the Activity (Human alphaherpesvirus 2) was “inactive”, the Activity (Human alphaherpesvirus 1) was “inactive” and the Activity (Feline coronavirus) was “inactive”. For the same compound, the pKi [13] was under 4.00, the pKi [14] was 6.40 and the pKi [15] was 4.12. It also gave a pKi [16] of 5.54.
